Shown are actives, neighbours in structure and some others; about 1.4% of the full set was active somewhere.
HCV core dimer: inhibitors of HCV core protein dimerization, primary screen, biochemical, TR-FRET, high-throughput | AID 1899, 2009 | 300,000 compounds, 0.33% hits | inhibition, % at 5 µM | TR-FRET GST/Flag-core106 dimerization, 1536-well;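 active = inhibition above the mean of all tested compounds plus 3 SD, set per screening campaign, cut at about 45% in these data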
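System – GST-tagged and Flag-tagged HCV core protein residues 1-106 · Repeats – one well for each compound · Technique – TR-FRET 671 and 617 nm emission · Doses – one concentration, 5 µM, in 0.5% DMSO · Times – 4 h, 22.5 °C incubation · Also added – Eu donor and XL665 acceptor anti-tag antibodies · Measure – percent inhibition of core106 dimerization signal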
ZTA DNA inh: ZTA (EBV) inhibition in EBNA-1 counter-screen. P03206. ZTA-DNA binding, fluorescence polarization. inhibition, % at 11 µM. 320,000 compounds, 0.15% hits. AID 2234; in the data active = inhibition above about 33%
Target sequence (P03206 whole entry, looked up): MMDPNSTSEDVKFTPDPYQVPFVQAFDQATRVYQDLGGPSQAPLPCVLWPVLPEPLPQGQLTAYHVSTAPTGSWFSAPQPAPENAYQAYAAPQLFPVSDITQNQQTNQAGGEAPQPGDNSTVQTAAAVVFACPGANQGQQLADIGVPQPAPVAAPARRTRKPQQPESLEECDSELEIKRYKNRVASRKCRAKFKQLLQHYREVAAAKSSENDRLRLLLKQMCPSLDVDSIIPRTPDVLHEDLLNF
HCV NS3 hel inh: inhibitors of HCV NS3 helicase, primary screen, biochemical, Cy5 molecular beacon fluorescence; Hepatitis C virus NS3 helicase; NS3 helicase DNA unwinding; inhibition, % at 10.9 µM; 290,000 compounds, 0.56% hits; AID 1800, 2009;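 active = inhibition above the mean of all tested compounds plus 3 SD, set per campaign, cut at about 35% in these data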;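 also: 0% = DMSO wells and 100% = thioflavine S control wells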
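assay system = NS3 helicase fragment of HCV | buffer or medium = MOPS pH 6.5, MgCl2, DTT, Tween20, BSA | timing = 60 min unwinding reaction at 25 °C after ATP addition | signal = Cy5 beacon fluorescence read at start and 1 h | read-out basis = % inhibition of unwinding | control set = low DMSO, high thioflavine S at 110 µM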
SUMO HTRF inh: inhibitors of in vitro SUMOylation cascade, primary screen, biochemical, HTRF, uHTS; HTRF SUMOylation assay, SAE1/SAE2 + UBC9; inhibition, % at 35 µM; 290,000 compounds, 0.36% hits; in the data active = inhibition above about 50%, passing the limit was not always enough
Target sequence (P63279 whole entry, looked up): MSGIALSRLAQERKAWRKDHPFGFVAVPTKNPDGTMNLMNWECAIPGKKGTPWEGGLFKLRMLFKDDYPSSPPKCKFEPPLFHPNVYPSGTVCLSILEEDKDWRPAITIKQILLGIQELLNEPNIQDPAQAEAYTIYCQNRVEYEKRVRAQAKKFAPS
EBNA-1 inhibitor: EBNA-1 DNA-binding inhibitors, primary screen, biochemical, fluorescence polarization; inhibition, % at 14.8 µM; 300,000 compounds, 0.34% hits; in the data active = inhibition above about 28%
* marks the source's active call; other numbers are inactive results; x = no result shown.

SMILES	HCV core dimer	ZTA DNA inh	HCV NS3 hel inh	SUMO HTRF inh	EBNA-1 inhibitor
Cc1ccc(CSC2=Nc3ccccc3C3=NC(CC(=O)NCc4ccco4)C(=O)N23)cc1 (stereo not drawn)	64*	2	31	20	2
O=C1CN(C(=O)N[C@@H](Cc2ccccc2)C(=O)N[C@H](Cc2ccccc2)C(=O)O)c2ccccc2N1	0	10	2	12	-7
CCN(CCC(=O)Nc1cc([N+](=O)[O-])ccc1OC)Cc1ccccc1	0	-4	-4	69*	-4
COc1ccc(OC)c(N2C(=O)[C@@H]3C(c4ccccc4Cl)=NO[C@@H]3C2=O)c1	77*	-4	14	17	9
COc1ccc(-c2cc(-c3ccccc3)c(C#N)c(S(C)=O)n2)cc1 (stereo not drawn)	36	6	1	40	2
Cc1csc(NC(=O)CCCNC(=O)c2ccc(Cl)cc2)n1	x	4	x	x	x
CCN(CC)CCNS(=O)(=O)c1ccc2c3c(cccc13)C(=O)N2	7	5	9	58*	14
O=C(CCN1C(=O)/C(=C/c2ccco2)SC1=S)Nc1ccc(C(=O)O)c(O)c1	4	27	12	x	-5
CCN(C(=O)COC(=O)c1cc2c(s1)CCCCC2)C1CCS(=O)(=O)C1 (stereo not drawn)	-10	-7	-2	10	4
O=C(Nc1cccnc1)C(Cc1ccccc1)n1cccc1 (stereo not drawn)	1	-6	8	2	-14
CCCN(c1ccccc1F)S(=O)(=O)c1c[nH]c(C(=O)OC)c1	-2	9	-5	3	0
C/C=C\C=C/C(=O)Nc1cccc(C2=NOC3(C2)C[C@H](C(N)=O)N(C(=O)CC)C3)c1 (stereo partly drawn)	41	8	x	17	8
CCOC(=O)c1cc(-c2ccccc2)sc1NC(=O)COC(=O)c1cccc(S(N)(=O)=O)c1	34	19	1	17	77*
CC(=O)N1CCN(S(=O)(=O)c2cccc(C(=O)NNC(=O)Cn3nc(C)cc3C)c2)CC1	x	-20	x	x	x
O=C1N/C(=N/N=C/c2ccccc2O)SC1Cc1ccc(F)cc1 (stereo not drawn)	11	18	3	61*	14
CC1CCN(Cc2c(C(=O)N/N=C/c3ccccc3O)nnn2-c2nonc2N)CC1	21	11	2	54*	-9
COc1ccc(C(=O)Nc2ccc(C(=O)NCCc3ccc(OC)c(OC)c3)cc2)cc1	0	4	2	60*	-1
Cc1ccc2oc(-c3cccc(NC(=S)NC(=O)c4cccs4)c3)nc2c1	-1	-9	3	6	0
CCOc1ccc(N(CC(=O)NCc2ccco2)C(=O)CCC(=O)Nc2ccccn2)cc1	x	x	3	0	x
Cc1ccc(Nc2nc(-c3ccc(S(=O)(=O)N4CCOCC4)cc3)cs2)cc1Cl	1	-3	8	4	31*
Cc1ccc(S(=O)(=O)Nc2c(Cl)c(Cl)c(O)c3ccccc23)cc1	-41	4	7	92*	15
CC1=NN(c2ccc(Cl)c(C(=O)O)c2)C(=O)C1	11	12	5	90*	12
COc1ccc2c3c(cccc13)C(=O)N(O)C2=O	15	14	5	1	-1
N#Cc1c(Sc2ncc(C(F)(F)F)cc2Cl)nsc1C/C=N\OCc1c(F)cccc1Cl	54*	-6	22	14	-1
Cc1ccc([N+](=O)[O-])cc1NC(=O)Cc1cccs1	54*	7	23	34	7
SMILES	HCV core dimer	ZTA DNA inh	HCV NS3 hel inh	SUMO HTRF inh	EBNA-1 inhibitor
CC(=O)Nc1ccc(S(=O)(=O)NCCCc2ccccc2)cc1	-2	3	17	-6	-7
CCCNC(=O)c1ccc(N2CCC3(CC2)CC(c2cccc(Br)c2)=NO3)c(NC(=O)c2ccc(Cl)c([N+](=O)[O-])c2)c1	19	6	x	x	7
O=C(/C=C/c1ccccc1)N1CCC(c2ccccc2)C1 (stereo not drawn)	9	8	15	-13	16
COc1ccc(C2=NN(c3ccccc3)C(=O)/C2=C\c2ccc(O)c(OC)c2)cc1	13	11	7	74*	7
Cc1nn(CC(=O)N/N=C/c2ccc3c(c2)OCO3)c(C)c1Br	6	2	5	50*	-5
COc1ccccc1/C=C(/CC(=O)NCc1ccccc1)c1nc2ccccc2s1	49*	-2	12	0	10
Cc1cc(NC(=O)CSc2ncnc3sccc23)no1	-1	-1	15	12	-1
C=CCn1c(SCC(=O)NC2CCCC2)nc2scc(-c3ccco3)c2c1=O	55*	1	25	33	-6
CCOc1cc(C(=O)OCC(=O)NCc2ccco2)cc(OCC)c1OCC	52*	11	25	-2	-2
N=C1/C(=C/c2ccc(OCc3ccccc3)cc2)C(=O)N=C2SC(CC(=O)N3CCOCC3)=NN12	7	-5	25	16	6
CN(CC(=O)Nc1ccc(Cl)c(C(F)(F)F)c1)C(=O)CCCNC(=O)c1ccc(Cl)cc1	x	5	x	x	x
O=C(Nc1cc(S(=O)(=O)N2CCOCC2)ccc1Cl)C1CCC1	1	-8	x	x	3
COc1ccc(CN2C(=O)Cc3c2nc(N)c2c(N)nc(N4CCCCC4)c(C#N)c32)cc1	56*	9	29	30	-8
COc1ccc(-n2c(N)c(C(=O)Nc3c(C)n(C)n(-c4ccccc4)c3=O)c3nc4ccccc4nc32)cc1	16	-5	4	26	0
CCOc1ccccc1N(CC(=O)Nc1cccc(OC)c1)S(=O)(=O)c1ccccc1	-1	11	-13	-17	5
CCn1c(C)nc2cc(C(=O)N/N=C/c3ccc(O)c(O)c3O)ccc21	x	x	34	68*	x
CCCCN(C(C)=O)C1CC(=O)N(c2ccc(OCCC)cc2)C1=O (stereo not drawn)	-6	-14	-10	10	2
O=C(c1ccco1)[C@@H]1[C@@H]2C(=O)N(c3ccc(Br)cc3)C(=O)[C@@H]2C2c3ccccc3C=CN21 (stereo partly drawn)	x	x	43*	29	x
N#C[C@@H]1[C@@H]2C(=O)N(c3ccc4c(c3)OCCO4)C(=O)[C@@H]2C2c3ccccc3C=CN21 (stereo partly drawn)	52*	-2	18	23	1
CN(CC1CCCN(CCc2ccc(Cl)cc2)C1)C(=O)c1ccco1 (stereo not drawn)	2	-13	-6	11	-11
CC(C)N(C(=O)Nc1ccc2nccnc2c1)C(C)C	0	8	8	94*	-21
COc1cc(OC)nc(Oc2ccc(N)c(C)c2)n1	-15	-15	-6	15	3
O=C1c2ccccc2C(=O)C12OC2c1cccc2ccccc12 (stereo not drawn)	-22	-5	-1	96*	1
COc1ccc2c(c1)-c1nc(/N=C/c3c(O)ccc4ccccc34)sc1CC2	x	x	30	57*	x
COC(=O)C1(CCSC)NC(c2ccccc2F)C2C(=O)N(c3ccc4c(c3)OCCO4)C(=O)C21 (stereo not drawn)	6	-29	-1	1	-8
Cc1nc(CNC(=O)CC2C(=O)NCCN2Cc2ccc(F)cc2)cs1 (stereo not drawn)	x	x	0	2	x
N#Cc1c(C#N)c(O)c2ccccc2c1O	-30	7	3	13	5
O=C(OCC(=O)c1ccc(Cl)s1)c1ccccn1	-15	-15	-8	-11	1
